ChEMBL document CHEMBL1158416, “Synthesis of yashabushidiol and its analogues and their cytotoxic activity against cancer cell lines” (Bioorg Med Chem Lett, 2009)
≈ marks a conversion by molar mass, not a printed value.

How the values were obtained:
Format in all cases: functional, cell-based
THP-1 = experiment: Antiproliferative activity against human THP1 cells after 48 hrs by MTT assay; conditions: THP-1, 48 h
Procedure, shortened: (§1)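 Cells in exponential growth exposed to a range of test concentrations for 48 h; growth inhibition read by MTT. IC50 taken as the concentration giving a 50% fall in cell number relative to untreated control cultures, derived by regression analysis.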

U-937 = experiment: Antiproliferative activity against human U937 cells after 48 hrs by MTT assay; conditions: U-937, 48 h; procedure, shortened: as §1
A-375 = experiment: Antiproliferative activity against human A375 cells after 48 hrs by MTT assay; conditions: A-375, 48 h; procedure, shortened: as §1

Compound	IC50 (THP-1) [µg/mL]	IC50 (U-937) [µg/mL]	IC50 (A-375) [µg/mL]
O[C@@H](CCc1ccccc1)C[C@@H](O)CCc1ccccc1	99.8 (≈ 351 µM)	128 (≈ 451 µM)	148 (≈ 520 µM)
COc1cc(CC[C@H](O)C[C@@H](O)CCc2ccccc2)ccc1O	42.7 (≈ 129 µM)	27.7 (≈ 83.7 µM)	69.1 (≈ 209 µM)
COc1cc(CC[C@@H](O)C[C@@H](O)CCc2ccccc2)ccc1O	72.2 (≈ 219 µM)	32.7 (≈ 98.9 µM)	75.2 (≈ 228 µM)

Next, values leading:

IC50 (THP-1) [µg/mL]	IC50 (U-937) [µg/mL]	IC50 (A-375) [µg/mL]	Compound
12.6 (≈ 42 µM)	33 (≈ 110 µM)	57.8 (≈ 192 µM)	Oc1ccc(CC[C@@H](O)C[C@@H](O)CCc2ccccc2)cc1
12.8 (≈ 42.7 µM)	31.1 (≈ 103 µM)	56.3 (≈ 187 µM)	Oc1ccc(CC[C@H](O)C[C@@H](O)CCc2ccccc2)cc1
40.5 (≈ 142 µM)	188 (≈ 660 µM)	164 (≈ 578 µM)	O[C@H](CCc1ccccc1)C[C@@H](O)CCc1ccccc1
